Hits are enriched below; roughly 2.3% of the tested compounds scored in any of these assays.
TRPC4 PAM: positive allosteric modulators of TRPC4, primary screen, cell-based, mouse TRPC4beta, HEK293 mu-opioid, Fluo-4 calcium; DAMGO EC20, Fluo-4 Ca2+ flux; stronger effect = higher value; 310,000 tested, 0.42% active; AID 2227, 2009; Short transient receptor potential channel 4 (Mus musculus), Q9QUQ5; B-score at 10 µM;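 active = B-score of calcium response area above 5 SD of library B-scores, with initial fluorescence ratio within 5 SD of library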;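 note: B-score of integrated fluorescence ratio over time as area under calcium response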
Target sequence (Q9QUQ5 whole entry, looked up): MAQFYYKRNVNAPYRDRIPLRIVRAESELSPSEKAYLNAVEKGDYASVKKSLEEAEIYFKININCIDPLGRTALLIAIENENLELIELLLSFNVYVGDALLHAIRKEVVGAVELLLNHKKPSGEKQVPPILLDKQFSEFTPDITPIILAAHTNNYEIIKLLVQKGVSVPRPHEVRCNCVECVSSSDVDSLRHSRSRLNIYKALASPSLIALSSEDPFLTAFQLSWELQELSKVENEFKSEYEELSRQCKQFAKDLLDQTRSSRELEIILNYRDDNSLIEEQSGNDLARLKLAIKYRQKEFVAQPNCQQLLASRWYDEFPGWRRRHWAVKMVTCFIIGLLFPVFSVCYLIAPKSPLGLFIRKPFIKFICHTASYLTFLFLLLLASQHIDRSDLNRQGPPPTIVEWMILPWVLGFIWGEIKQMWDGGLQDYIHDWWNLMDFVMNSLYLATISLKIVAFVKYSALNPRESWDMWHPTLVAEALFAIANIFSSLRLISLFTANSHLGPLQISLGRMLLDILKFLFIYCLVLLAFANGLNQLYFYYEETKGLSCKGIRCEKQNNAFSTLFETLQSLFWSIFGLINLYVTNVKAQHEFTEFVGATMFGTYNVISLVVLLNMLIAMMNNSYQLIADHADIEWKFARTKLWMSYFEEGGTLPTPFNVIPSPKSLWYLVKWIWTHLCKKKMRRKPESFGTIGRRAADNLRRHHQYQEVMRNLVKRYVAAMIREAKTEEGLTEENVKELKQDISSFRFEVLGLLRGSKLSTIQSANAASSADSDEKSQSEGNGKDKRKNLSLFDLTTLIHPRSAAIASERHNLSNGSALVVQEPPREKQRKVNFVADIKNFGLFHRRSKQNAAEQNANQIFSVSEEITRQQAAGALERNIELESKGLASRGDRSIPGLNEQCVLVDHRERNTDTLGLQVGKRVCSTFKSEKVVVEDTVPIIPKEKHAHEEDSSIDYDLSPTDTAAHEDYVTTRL
TRPC4 inh: inhibitors of mouse TRPC4 channel, primary screen, Fluo4 calcium, HEK293 TRPC4beta/mu-opioid cells. 300,000 tested, 0.39% active. DAMGO-evoked Fluo4 calcium flux; stronger effect = lower value. Short transient receptor potential channel 4 (Mus musculus), Q9QUQ5. B-score at 10 µM;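 active = B-score over 3 SD under the library average, no early fluorescence shift, positive overall ratio signal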
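Assay system: Stable TRPC4beta/mu-opioid receptor HEK293 cells | Reagent: DAMGO in two steps, submaximal then maximal | Compound dosing: Single concentration per test compound | Signal: Fluo4 Ca2+ flux fluorescence | Evaluation: Per-well B score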
TRPC6 inh: mouse TRPC6 channel inhibitors, primary screen, cell-based, HEK293, membrane potential dye. B-score at 10 µM. Short transient receptor potential channel 6 (Mus musculus), Q61143. 310,000 tested, 1.1% active. AID 2553, 2010. ACh-evoked depolarization; stronger effect = lower value;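 active = B-score under library mean minus 3 SD, initial fluorescence not abnormally high, positive integrated signal ratio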;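 note: B-score derived from integrated fluorescence ratio over the kinetic read; more negative B-score means stronger inhibition of depolarization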
TRPC6 activator: mouse TRPC6 channel activators, primary screen, cell-based, HEK293, membrane potential dye; HEK293-TRPC6 membrane potential dye fluorescence; stronger effect = higher value; AID 2550, 2010; B-score at 10 µM; 310,000 tested, 0.13% active; Short transient receptor potential channel 6 (Mus musculus), Q61143;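 active = B-score of the integrated fluorescence ratio above library mean plus 3 SD, and starting fluorescence ratio within library mean plus 5 SD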;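 note: higher score means more depolarization so channel activation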
TRPC4 agonist: activators of mouse TRPC4 channel, primary screen, Fluo4 calcium, HEK293 TRPC4beta/mu-opioid cells; B-score at 10 µM; 310,000 tested, 0.49% active; AID 2237, 2010; Fluo4 calcium fluorescence; stronger effect = higher value;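 active = B-score above 5 SD of library B-scores, and initial fluorescence ratio not above library mean plus 5 SD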;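 note: positive B-score marks a calcium rise read as TRPC4 activation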
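Material: TRPC4beta and mu-opioid receptor HEK293 stable cells | Incubation: 45 min room-temperature Fluo4 loading, 110 s read | Detection: Kinetic Fluo4 calcium fluorescence | Measure: Integrated baseline-normalised fluorescence ratio, converted to per-well B score | Benchmarks: Low control buffer alone, high control maximal DAMGO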
TRPC4 spec 2: mouse TRPC4 off-target activity of TRPC6 inhibitors, second screen; shares compounds with TRPC6 inh; HEK293 TRPC4/MOR, membrane potential dye fluorescence; channel activated by saturating DAMGO dose; inhibition, % at 10 µM; 920 tested, 42% active; AID 2776;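 active = compounds whose fluorescence signal differed from control wells by over 3 SD, either direction, in both duplicate plates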
TRPC4 spec: mouse TRPC4 modulation by TRPC6 hits, confirmation, selectivity assay for TRPC6 inhibitor project, cell-based, HEK293 TRPC4/mu-opioid, membrane potential dye; shares compounds with TRPC6 inh; membrane potential fluorescence; activity change, negative = inhibition, % at 10 µM; 920 tested, 61% active; AID 2777, 2010;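 active = rise or fall in signal beyond 3 SD of buffer-only wells in both replicate plates, either sign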;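 note: integrated kinetic ratio of fluorescence range over baseline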
HEK293 MPD ctr 2-1: nonspecific membrane potential effects, parental HEK293, confirmation, counter-screen for TRPC6 inhibitor project, cell-based, second counter screen | shares compounds with TRPC6 inh | parental HEK293 membrane potential dye fluorescence; maximal acetylcholine challenge after compound addition | signal change vs control, % at 10 µM | 920 tested, 31% active | AID 2779, 2010;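 active = membrane potential signal moving either way by over 3 SD of the maximum-effect control, in both duplicate plates, meaning non-specific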
HEK293 MPD ctr-1: membrane potential modulation in parental HEK293, confirmation, counter-screen for TRPC6 inhibitor project, cell-based | shares compounds with TRPC6 inh | parental HEK293 membrane potential dye fluorescence | membrane potential signal change, % at 10 µM | 920 tested, 60% active | AID 2780, 2010;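 active = membrane potential signal shifting up or down by more than 3 SD of buffer-only wells, on both duplicate plates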
HEK293 MPD ctr-2: parental HEK293 membrane potential modulation, confirmation, counter-screen for TRPC6 modulator project, cell-based; shares compounds with TRPC6 inh; membrane potential signal change, % at 10 µM; membrane potential dye fluorescence; AID 488924, 2010; 2,400 tested, 51% active;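 active = membrane potential signal moves up or down beyond 5 SD from buffer-only wells, on both duplicate plates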
HEK293 MPD ctr 2-2: second counter-screen for TRPC6 modulators: effect in parental HEK293 cells; shares compounds with TRPC6 inh; membrane potential dye fluorescence; after compound, maximal acetylcholine stimulation; inhibition, % at 10 µM; 2,400 tested, 14% active;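 active = membrane potential signal drops by more than 5 SD from the mean control signal, in both duplicate plates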;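 note: plate controls were acetylcholine ECmax control wells for no effect and buffer only wells for full effect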
TRPC4/MOR mod: TRPC4 modulation by TRPC6 hit compounds, confirmation, selectivity assay for TRPC6 modulator project, cell-based, HEK293 TRPC4/mu-opioid, membrane potential dye, mouse. shares compounds with TRPC6 inh. membrane potential fluorescence. percent change from control (negative = decrease, positive = increase), % at 10 µM. 2,400 tested, 69% active. AID 488927, 2010;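 active = membrane potential signal moved up or down beyond 5 SD of buffer control wells, in both duplicate plates, actives on both sides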;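 note: plate controls were assay buffer wells for no effect and DAMGO maximal-effect wells for full effect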
TRPC4 ctr inh 2: second check of whether TRPC6 modulators also affect mouse TRPC4 | HEK293 TRPC4/mu-opioid, membrane potential dye fluorescence; stimulated with maximal-effect DAMGO | 2,400 tested, 55% active | shares compounds with TRPC6 inh | inhibition, % at 10 µM;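 active = drop in membrane potential signal beyond 5 SD of the control wells in both duplicate plates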;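 note: TRPC4 counter screen for TRPC6 hits run under conditions tuned for TRPC6 not TRPC4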
TRPC6 block conf: mouse TRPC6 channel inhibitors, confirmation, HEK293 cells, membrane potential dye, duplicate. shares compounds with TRPC6 inh. ACh-evoked depolarization. inhibition, % at 10 µM. 3,300 tested, 43% active. AID 488960, 2010;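 active = fluorescence ratio falls more than 5 SD below the full-stimulation control mean, in both duplicate runs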;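 note: integrated fluorescence ratio of peak minus minimum over baseline after agonist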
TRPC6 act confirm: mouse TRPC6 channel activators, confirmation, HEK293 cells, membrane potential dye, duplicate; shares compounds with TRPC6 inh; HEK293-TRPC6 membrane potential dye fluorescence, FDSS; activation, % at 10 µM; 2,800 tested, 11% active; AID 488961, 2010;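 active = ratio signal rise beyond 5 SD above unstimulated control wells' mean, seen in both duplicate runs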;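 note: plate controls were buffer EC0 wells for no effect and acetylcholine ECmax response for full effect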
* marks the source's active call; other numbers are inactive results; i = inactive; · = no result given; + = active, no number.

SMILES	TRPC4 PAM	TRPC4 inh	TRPC6 inh	TRPC6 activator	TRPC4 agonist	HEK293 MPD ctr-2	HEK293 MPD ctr 2-2	TRPC4/MOR mod	TRPC4 ctr inh 2	TRPC6 block conf	TRPC6 act confirm	others
Cc1ccc(C)c(NC(=O)C(NCC(C)(C)N2CCOCC2)c2ccccc2)c1 (stereo not given)	i	i	-6.74*	i	i	·	·	·	·	i	·	TRPC4 spec 2=i;TRPC4 spec=5.2%*;HEK293 MPD ctr 2-1=i;HEK293 MPD ctr-1=7.3%*
O=C(c1ccco1)N1CCN(c2ccnc3cc(Cl)ccc23)CC1	i	i	-5.13*	i	i	-160.5%*	i	-26.5%*	37.0%*	i	i
CCN(Cc1ccncc1)C(=O)c1cc(COc2c(F)cccc2F)on1	i	i	i	i	i	·	·	·	·	·	·
Cc1ccc2c(c1)C1CN(C)CCC1N2C(=O)COc1ccc(N(C)S(=O)(=O)c2cccs2)cc1 (stereo not given)	i	i	-6.02*	i	i	i	i	-22.0%*	76.0%*	53.0%*	i
CCOc1cc(/C=C(\C#N)C(=O)Nc2ccc(S(N)(=O)=O)cc2)ccc1OCCN1CCOCC1	i	i	i	i	i	·	·	·	·	·	·
O=C(CSc1ncccn1)N1CCN(C(c2ccccc2)c2ccccc2)CC1	i	i	-7.88*	i	i	·	·	·	·	76.0%*	·	TRPC4 spec 2=i;TRPC4 spec=1.9%*;HEK293 MPD ctr 2-1=i;HEK293 MPD ctr-1=1.4%*
N=c1c(S(=O)(=O)c2ccccc2)cc2c(=O)n3ccccc3nc2n1CCCN1CCOCC1	i	i	-5.45*	i	i	-142.5%*	i	-41.0%*	51.0%*	50.0%*	i
C/C(=N\Nc1ccccn1)c1ccc2c(c1)OCO2	i	i	i	i	i	·	·	·	·	·	·
CCC(C)(C)c1ccc(OCCCC[n+]2ccc(C)cc2)c(C(C)(C)CC)c1	i	i	-6.15*	i	i	i	i	-13.5%*	i	i	i
CC1C/C(=C/c2cccn2C)C(=O)/C(=C/c2cccn2C)C1 (stereo not given)	i	i	i	78.9*	i	+	i	440.5%*	i	i	311.0%*
Cc1cc(C)c(OCCOCCN2CCN(C)CC2)c(Cl)c1	i	i	i	i	i	·	·	·	·	·	·
CN(C)C(CNC(=O)CCOc1ccccc1)c1ccco1 (stereo not given)	i	·	i	i	i	·	·	·	·	·	·
CCN(CC)CCNC(=O)c1ccc(NC(=O)c2ccc3c(c2)CCC3)cc1	i	i	-9.48*	11.6*	i	217.0%*	i	29.0%*	i	69.0%*	160.0%*
O=C1/C(=C/c2cccc(O)c2)SC(=S)N1CC1CCCO1 (stereo not given)	i	i	i	i	i	·	·	·	·	·	·
COc1cc2c(cc1OC)C(c1ccccc1)=NCC2	i	i	i	i	i	·	·	·	·	·	·
CN(C)C=Nc1ncc2c3ccccc3n(Cc3ccccc3)c2c1C#N	i	i	i	i	i	·	·	·	·	·	·
O=C(CNC(=O)N1CC(=O)Nc2ccccc21)NCCc1cccc(F)c1	i	i	i	i	i	·	·	·	·	·	·
COc1cc(OC)c2ccc(=O)oc2c1C(CCN1CCCC(C)C1)c1ccc(N(C)C)cc1 (stereo not given)	i	i	-5.72*	i	i	-112.5%*	i	-26.0%*	70.0%*	49.0%*	i
COC(=O)c1ccccc1NC(=O)c1cc[n+]([O-])cc1	i	i	i	i	i	·	·	·	·	·	·
CN(C)C=Nc1ncc2c3ccccc3n(CCN(C)C)c2c1C#N	i	i	-7.03*	i	i	·	·	·	·	i	i	TRPC4 spec 2=53.5%*;TRPC4 spec=-16.5%*;HEK293 MPD ctr 2-1=i;HEK293 MPD ctr-1=-231.5%*
CC1(NC(=O)CCc2nc3ccccc3c(=O)[nH]2)CCS(=O)(=O)C1 (stereo not given)	i	i	i	i	i	·	·	·	·	·	·
Cc1cccn2c(=O)c3cc(C(=O)NC4CCCC4)c(=N)n(C4CCCC4)c3nc12	i	i	-5.19*	i	i	-151.0%*	i	-54.5%*	48.0%*	49.0%*	i
CS(=O)(=O)N1CCN(c2ccc(NC(=O)c3cc4ccccc4o3)cc2)CC1	i	i	i	i	i	·	·	·	·	·	·
CC(=O)c1c(C)nc(-c2ccc(Cl)cc2)nc1NC(=O)C(C)C	i	i	-6.03*	i	i	i	106.5%*	18.5%*	i	71.5%*	·
Oc1ccccc1Nc1nc(NCc2ccco2)c2ccccc2n1	i	-6*	-8.49*	i	i	·	·	·	·	i	i	TRPC4 spec 2=73.5%*;TRPC4 spec=i;HEK293 MPD ctr 2-1=i;HEK293 MPD ctr-1=i

From PubChem BioAssay
